ChEMBL document CHEMBL1153794, “Oleanane-type triterpenoids from Aceriphyllum rossii and their cytotoxic activity” (J Nat Prod, 2009)

Legend:
[1] = Cytotoxicity activity against mouse LLC cells after 48 hrs by MTT assay; conditions: Lewis lung carcinoma
[2] = tested on: MCF7; test: Cytotoxic activity against human MCF7 cells after 48 hrs by MTT assay; format: functional, cell-based; conditions: MCF7, 48 h
How it was run: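 Modified MTT assay. Viable cells seeded at 1 × 10^4 per well in growth medium and incubated at 37 °C, 5% CO2. Samples dissolved in DMSO and diluted in growth medium to final concentrations of 5.0–150 µM. Optical density read on a microplate reader; IC50 values derived.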

| SMILES | IC50 [1] | IC50 [2] |
| --- | --- | --- |
| CC1(C)CC[C@]2(C)CC[C@]3(C(=O)O)C(=CC[C@@H]4[C@@]5(C)CC[C@@H](O)[C@@](C)(C=O)[C@@H]5CC[C@]43C)[C@@H]2C1 | 39.2 µM | 47 µM |
| C[C@@]1(C(=O)O)CC[C@]2(C)CC[C@]3(C)C(=CC[C@@H]4[C@@]5(C)CC[C@@H](O)[C@@](C)(C(=O)O)[C@@H]5CC[C@]43C)[C@@H]2C1 | 47.8 µM | 62.4 µM |
| CC(=O)O[C@@H]1CC[C@@]2(C)[C@@H](CC[C@]3(C)[C@@H]2CC=C2[C@@H]4CC(C)(C)CC[C@]4(C)CC[C@]23C(=O)O)[C@]1(C)C(=O)O | > 150 µM | 58.4 µM |
| CC1(C)CC[C@]2(C)CC[C@]3(C(=O)O)C(=CC[C@@H]4[C@@]5(C)CC[C@@H](OC(=O)/C=C/c6ccc(O)c(O)c6)C(C)(C)[C@@H]5CC[C@]43C)[C@@H]2C1 | > 150 µM | > 150 µM |
| CC(=O)O[C@@H]1CC[C@@]2(C)[C@@H](CC[C@]3(C)[C@@H]2CC=C2[C@@H]4C[C@](C)(C(=O)O)CC[C@]4(C)CC[C@]23C)[C@]1(C)C(=O)O | > 150 µM | > 150 µM |
| C[C@@]1(C(=O)O)CC[C@]2(C)CC[C@]3(C)C(=CC[C@@H]4[C@@]5(C)CC[C@H](O)[C@@](C)(C(=O)O)[C@@H]5CC[C@]43C)[C@@H]2C1 | > 150 µM | > 150 µM |
| CC1(C)CC[C@]2(C)CC[C@]3(C(=O)O)C(=CC[C@@H]4[C@@]5(C)CC[C@H]6OC(C)(C)OC[C@@]6(C)[C@@H]5CC[C@]43C)[C@@H]2C1 | > 150 µM | > 150 µM |
| C[C@@]1(C(=O)O)CC[C@]2(C)CC[C@]3(C)C(=CC[C@@H]4[C@@]5(C)CC[C@H](O)[C@@](C)(CO)[C@@H]5CC[C@]43C)[C@@H]2C1 | > 150 µM | 107 µM |
| CC1(C)CC[C@]2(C)CC[C@]3(C(=O)O)C(=CC[C@@H]4[C@@]5(C)CCC(=O)C(C)(C)[C@@H]5CC[C@]43C)[C@@H]2C1 | > 150 µM | 53.6 µM |
| CC1(C)CC[C@]2(C)CC[C@]3(C(=O)O)C(=CC[C@@H]4[C@@]5(C)CCC(=O)[C@@](C)(CO)[C@@H]5CC[C@]43C)[C@@H]2C1 | 6.56 µM | 39.2 µM |
| CC1(C)[C@@H](O)CC[C@]2(C)[C@H]3CC=C4[C@@H]5C[C@](C)(C(=O)O)CC[C@]5(C)CC[C@@]4(C)[C@]3(C)CC[C@@H]12 | 16.6 µM | > 150 µM |
| CC1(C)CC[C@]2(C)CC[C@]3(C(=O)O)C(=CC[C@@H]4[C@@]5(C)CC[C@H](O)C(C)(C)[C@@H]5CC[C@]43C)[C@@H]2C1 | 7.63 µM | > 150 µM |
| CC1(C)CC[C@]2(C)CC[C@]3(C(=O)O)C(=CC[C@@H]4[C@@]5(C)CC[C@@H](O)[C@@](C)(CO)[C@@H]5CC[C@]43C)[C@@H]2C1 [ACERIPHYLLIC ACID A] | 8.36 µM | > 150 µM |
| CC1(C)CC[C@]2(C(=O)O)CC[C@]3(C)C(=CC[C@@H]4[C@@]5(C)CC[C@H](O)C(C)(C)[C@@H]5CC[C@]43C)[C@@H]2C1 [OLEANOLIC_ACID] | > 150 µM | > 150 µM |
